Source: ChEMBL document CHEMBL3774373, “Activity and Predicted Nephrotoxicity of Synthetic Antibiotics Based on Polymyxin B” (J Med Chem, 2016)
In brackets after ≈: the same amount, converted by molar mass. Numbered stars: 1 amine (or outer) side, 2 acyl side, 3 side chain; on linkers, the order of the positions; unused ones are H or OH. Bridge positions count the residues as written; N and C are the ends. Square brackets hold non-standard residues; d marks the D form. Peptide text beside a SMILES is read from it. * marks the point of attachment. ξ: configuration not given here. Bip = N[C@@H](Cc1ccc(-c2ccccc2)cc1)C(=O)O; Phe(4-NH2) = Nc1ccc(C[C@H](N)C(=O)O)cc1; ξGly(octyl) = CCCCCCCCC(N)C(=O)O; NH(2-ClPh) = Clc1ccccc1N*; hSer = N[C@@H](CCO)C(=O)O; Octanoyl = CCCCCCCC(=O)*; Dab = NCC[C@H](N)C(=O)O; CO = O=C([*:1])[*:2]

Key:
[1] = Cytotoxicity against HK2 cells assessed as GGT release by Western blot analysis; format: cell-based, HK-2; conditions: human, primary human renal proximal tubule epithelial cells; read-out: CC50
Staphylococcus aureus = experiment: microbe, parasite or virus in culture; conditions: ATCC 25923, 18 h
[2] = Cytotoxicity against human HepG2 cells after 24 hrs by resazurin assay; format: cell-based; conditions: HepG2 cells
[3] = Cytotoxicity against HK2 cells assessed as LDH release by Western blot analysis; format: cell-based, HK-2; conditions: human, primary human renal proximal tubule epithelial cells; read-out: CC50
Pseudomonas aeruginosa [4] = experiment: Antibacterial activity against clinical isolate polymyxin resistant Pseudomonas aeruginosa PA9704 after 18 hrs by 2 fold serial dilution method; format: functional; conditions: PA9704, 18 h
Outline: (§1)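 Polymyxin-resistant clinical isolates were grown overnight at 37 °C in NB or MHB with shaking, diluted 50-fold in MHB and grown 1.5–3 h to mid-log phase. The inoculum was 5×10^5 CFU/mL. Compounds were 2-fold broth serial dilutions, final 32 to 0.015 μg/mL; the polymyxin controls ran 128–0.06 μg/mL. The MIC was the lowest concentration with no visible growth after 18 h at 37 °C.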

Acinetobacter baumannii [5] = experiment: Antibacterial activity against Acinetobacter baumannii ATCC 19606 after 18 hrs by 2 fold serial dilution method; format: functional; conditions: ATCC 19606, 18 h
Outline: (§2)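 Overnight cultures in nutrient or Mueller Hinton broth at 37 °C with shaking, diluted 50-fold into fresh MHB and grown 1.5–3 h to mid-log. Inoculum 5×10^5 CFU/mL in 2-fold serial dilutions, final range 32 to 0.015 μg/mL. MIC read visually after 18 h at 37 °C as the lowest concentration with no visible growth.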

[6] = Cytotoxicity against HEK293 cells after 24 hrs by resazurin assay; format: cell-based; conditions: human, HEK293 cells
Klebsiella pneumoniae [7] = experiment: Antibacterial activity against Klebsiella pneumoniae ATCC BAA-2146 expressing NDM-1 after 18 hrs by 2 fold serial dilution method; format: functional; conditions: ATCC BAA-2146, 18 h
Outline: (§3)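 Overnight cultures at 37 °C in nutrient or Mueller Hinton broth with shaking were diluted 50-fold in MHB and grown 1.5–3 h to mid-log phase. The inoculum was 5×10^5 CFU/mL in MHB. Compounds were 2-fold serially diluted, final 32 to 0.015 μg/mL. After 18 h at 37 °C, the MIC was read visually as the lowest concentration with no visible growth.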

Pseudomonas aeruginosa [8] = experiment: Antibacterial activity against clinical isolate polymyxin resistant Pseudomonas aeruginosa FADDI-PA070 after 18 hrs by 2 fold serial dilution method; format: functional; conditions: FADDI-PA070, 18 h; outline: as §1
Klebsiella pneumoniae [9] = experiment: Antibacterial activity against clinical isolate carbapenem and polymyxin resistant Klebsiella pneumoniae Koprana 100650661:1 after 18 hrs by 2 fold serial dilution method; format: functional; conditions: Koprana 100650661:1, 18 h; outline: as §1
Klebsiella pneumoniae [10] = experiment: Antibacterial activity against clinical isolate carbapenem and polymyxin resistant Klebsiella pneumoniae 138-16357-20362 after 18 hrs by 2 fold serial dilution method; format: functional; conditions: 138-16357-20362, 18 h; outline: as §1
Klebsiella pneumoniae [11] = experiment: Antibacterial activity against Klebsiella pneumoniae ATCC 13883 after 18 hrs by 2 fold serial dilution method; format: functional; conditions: ATCC 13883, 18 h; outline: as §2
Acinetobacter baumannii [12] = experiment: Antibacterial activity against clinical isolate carbapenem and polymyxin resistant Acinetobacter baumannii Ptyela 100734512:2 after 18 hrs by 2 fold serial dilution method; format: functional; conditions: Ptyela 100734512:2, 18 h; outline: as §1
Pseudomonas aeruginosa [13] = experiment: Antibacterial activity against Pseudomonas aeruginosa ATCC 27853 after 18 hrs by 2 fold serial dilution method; format: functional; conditions: ATCC 27853, 18 h; outline: as §2
Escherichia coli = experiment: Antibacterial activity against Escherichia coli ATCC 25922 after 18 hrs by 2 fold serial dilution method; format: functional; conditions: ATCC 25922, 18 h; outline: as §2
Klebsiella pneumoniae [14] = experiment: Antibacterial activity against multidrug resistant Klebsiella pneumoniae ATCC 700603 after 18 hrs by 2 fold serial dilution method; format: functional; conditions: Klebsiella pneumoniae, 700603, 18 h; outline: as §3

Structure (SMILES)	CC50 [1]	MIC (Staphylococcus aureus)	CC50 at 24 h [2]	CC50 [3]	MIC (Pseudomonas aeruginosa [4])	MIC (Acinetobacter baumannii [5])	CC50 at 24 h [6]	MIC (Klebsiella pneumoniae [7])	MIC (Pseudomonas aeruginosa [8])	MIC (Klebsiella pneumoniae [9])	MIC (Klebsiella pneumoniae [10])	MIC (Klebsiella pneumoniae [11])	MIC (Acinetobacter baumannii [12])	MIC (Pseudomonas aeruginosa [13])	MIC (Escherichia coli)	MIC (Klebsiella pneumoniae [14])
CCCCCCCC(=O)N[C@@H](CCN)C(=O)N[C@H](C(=O)NCC(=O)N[C@H]1CCNC(=O)[C@H]([C@@H](C)O)NC(=O)[C@H](CCN)NC(=O)[C@H](CCN)NC(=O)[C@H](CC(C)C)NC(=O)[C@@H](Cc2ccccc2)NC(=O)[C@H](CCN)NC1=O)[C@@H](C)O (Octanoyl-[Dab]TG[Dab][Dab][dF]L[Dab][Dab]T; lactam 4-C)	> 128 µg/mL	> 64 µg/mL	> 300 µM	122 µg/mL (≈ 106 µM)	> 32 µg/mL	1 µg/mL (≈ 0.872 µM)	> 300 µM	0.5 µg/mL (≈ 0.436 µM)	> 32 µg/mL	> 32 µg/mL	> 32 µg/mL	0.5 µg/mL (≈ 0.436 µM)	> 32 µg/mL	2 µg/mL (≈ 1.74 µM)	0.5 µg/mL (≈ 0.436 µM)	1 µg/mL (≈ 0.872 µM)
CCCCCCCCC1NC(=O)[C@@H](Cc2ccccc2)NC(=O)[C@H](CCN)NC(=O)[C@@H](NC(=O)[C@H](CCN)NC(=O)[C@@H](NC(=O)[C@H](CCN)NC(=O)CCCCCCC)[C@@H](C)O)CCNC(=O)[C@H]([C@@H](C)O)NC(=O)[C@H](CCN)NC(=O)[C@H](CCN)NC1=O (some centres not stated) (Octanoyl-[Dab]T[Dab][Dab][Dab][dF][ξGly(octyl)][Dab][Dab]T; lactam 4-C)	–	8 µg/mL (≈ 6.42 µM)	116 µM	–	8 µg/mL (≈ 6.42 µM)	1 µg/mL (≈ 0.803 µM)	–	1 µg/mL (≈ 0.803 µM)	16 µg/mL (≈ 12.8 µM)	32 µg/mL (≈ 25.7 µM)	32 µg/mL (≈ 25.7 µM)	2 µg/mL (≈ 1.61 µM)	8 µg/mL (≈ 6.42 µM)	2 µg/mL (≈ 1.61 µM)	1 µg/mL (≈ 0.803 µM)	2 µg/mL (≈ 1.61 µM)
CC(C)C[C@@H]1NC(=O)[C@@H](Cc2ccccc2)NC(=O)[C@H](CCN)NC(=O)[C@@H](NC(=O)[C@@H](CO)NC(=O)[C@@H](NC(=O)[C@H](CCN)NC(=O)Nc2ccccc2Cl)[C@@H](C)O)CCNC(=O)[C@H]([C@@H](C)O)NC(=O)[C@H](CCN)NC(=O)[C@H](CCN)NC1=O ({NH(2-ClPh)-CO}-[Dab]T[dS][Dab][Dab][dF]L[Dab][Dab]T; lactam 4-C)	–	> 32 µg/mL	> 300 µM	–	> 32 µg/mL	> 32 µg/mL	–	> 32 µg/mL	> 32 µg/mL	> 32 µg/mL	> 32 µg/mL	32 µg/mL (≈ 26.6 µM)	> 32 µg/mL	8 µg/mL (≈ 6.65 µM)	32 µg/mL (≈ 26.6 µM)	16 µg/mL (≈ 13.3 µM)
CCCCCCCC(=O)N[C@@H](CCN)C(=O)N[C@H](C(=O)N[C@@H](CCN)C(=O)N[C@H]1CCNC(=O)[C@H]([C@@H](C)O)NC(=O)[C@H](CCN)NC(=O)[C@H](CCN)NC(=O)[C@H](CC(C)C)NC(=O)[C@@H](Cc2ccccc2)NC(=O)[C@H](CCO)NC1=O)[C@@H](C)O (Octanoyl-[Dab]T[Dab][Dab][hSer][dF]L[Dab][Dab]T; lactam 4-C)	–	> 32 µg/mL	> 300 µM	–	> 32 µg/mL	> 32 µg/mL	–	32 µg/mL (≈ 26.9 µM)	> 32 µg/mL	> 32 µg/mL	> 32 µg/mL	> 32 µg/mL	> 32 µg/mL	> 32 µg/mL	16 µg/mL (≈ 13.4 µM)	> 32 µg/mL
CCCCCCCC(=O)N[C@@H](CCN)C(=O)N[C@H](C(=O)N[C@@H](CCN)C(=O)N[C@H]1CCNC(=O)[C@H]([C@@H](C)O)NC(=O)[C@H](CCN)NC(=O)[C@H](CCN)NC(=O)[C@H](CC(C)C)NC(=O)[C@@H](Cc2ccccc2)NC(=O)[C@H](CCNC(=O)[C@@H](N)CCCNC(=N)N)NC1=O)[C@@H](C)O (Octanoyl-[Dab]T[Dab][Dab][Dab](Arg)[dF]L[Dab][Dab]T; lactam 4-C)	–	> 32 µg/mL	> 300 µM	–	> 32 µg/mL	32 µg/mL (≈ 23.8 µM)	–	16 µg/mL (≈ 11.9 µM)	> 32 µg/mL	> 32 µg/mL	> 32 µg/mL	32 µg/mL (≈ 23.8 µM)	> 32 µg/mL	32 µg/mL (≈ 23.8 µM)	32 µg/mL (≈ 23.8 µM)	16 µg/mL (≈ 11.9 µM)
CCCCCCCC(=O)N[C@@H](CCN)C(=O)N[C@H](C(=O)N[C@@H](CCN)C(=O)N[C@H]1CCNC(=O)[C@H]([C@@H](C)O)NC(=O)[C@H](Cc2ccc(N)cc2)NC(=O)[C@H](CCN)NC(=O)[C@H](CC(C)C)NC(=O)[C@@H](Cc2ccccc2)NC(=O)[C@H](CCN)NC1=O)[C@@H](C)O (Octanoyl-[Dab]T[Dab][Dab][Dab][dF]L[Dab][Phe(4-NH2)]T; lactam 4-C)	–	> 32 µg/mL	> 300 µM	–	> 32 µg/mL	> 32 µg/mL	–	16 µg/mL (≈ 12.8 µM)	> 32 µg/mL	> 32 µg/mL	> 32 µg/mL	> 32 µg/mL	> 32 µg/mL	32 µg/mL (≈ 25.6 µM)	16 µg/mL (≈ 12.8 µM)	16 µg/mL (≈ 12.8 µM)
CCCCCCCC(=O)N[C@@H](CCN)C(=O)N[C@H](C(=O)N[C@@H](CCN)C(=O)N[C@H]1CCNC(=O)[C@H]([C@@H](C)O)NC(=O)[C@H](CCN)NC(=O)[C@H](CCNC(=O)[C@@H](N)CCC(=O)O)NC(=O)[C@H](CC(C)C)NC(=O)[C@@H](Cc2ccccc2)NC(=O)[C@H](CCN)NC1=O)[C@@H](C)O (Octanoyl-[Dab]T[Dab][Dab][Dab][dF]L[Dab](Glu)[Dab]T; lactam 4-C)	–	> 32 µg/mL	> 300 µM	–	> 32 µg/mL	4 µg/mL (≈ 3.03 µM)	–	4 µg/mL (≈ 3.03 µM)	> 32 µg/mL	> 32 µg/mL	> 32 µg/mL	8 µg/mL (≈ 6.07 µM)	> 32 µg/mL	8 µg/mL (≈ 6.07 µM)	1 µg/mL (≈ 0.758 µM)	4 µg/mL (≈ 3.03 µM)
CCCCCCCC(=O)N[C@@H](CCN)C(=O)N[C@H](C(=O)N[C@@H](CCN)C(=O)N[C@H]1CCNC(=O)[C@H]([C@@H](C)O)NC(=O)[C@H](CCN)NC(=O)[C@H](CCN)NC(=O)[C@H](Cc2ccc(-c3ccccc3)cc2)NC(=O)[C@@H](Cc2ccccc2)NC(=O)[C@H](CCN)NC1=O)[C@@H](C)O (Octanoyl-[Dab]T[Dab][Dab][Dab][dF][Bip][Dab][Dab]T; lactam 4-C)	–	8 µg/mL (≈ 6.16 µM)	117 µM	–	16 µg/mL (≈ 12.3 µM)	1 µg/mL (≈ 0.769 µM)	–	1 µg/mL (≈ 0.769 µM)	16 µg/mL (≈ 12.3 µM)	32 µg/mL (≈ 24.6 µM)	> 32 µg/mL	4 µg/mL (≈ 3.08 µM)	32 µg/mL (≈ 24.6 µM)	2 µg/mL (≈ 1.54 µM)	1 µg/mL (≈ 0.769 µM)	2 µg/mL (≈ 1.54 µM)
